ChEMBL document CHEMBL1121856, “Sulfur analogues of psychotomimetic agents. Monothio analogues of mescaline and isomescaline” (J Med Chem, 1981)

How the values were obtained:
Homo sapiens = organism: Homo sapiens; assay: Compound was tested for the psychotropic effect in human (activity is expressed in mescaline unit); format: functional
In short: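 Healthy adult volunteers (32–65 y, experienced with psychotropic drugs) received the hydrochloride orally. Dosing began at 2 mg and rose in small increments (1.6:1) at trials spaced about 1 week apart until an effective level was found. Mescaline units are the effective dose of mescaline divided by that of the compound, both determined in man. A "less than" value means no activity at doses that would give that MU.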

[1] = target: T1, monoamine oxidase (bovine plasma amine oxidase) (Bos taurus, UniProt P21398+P56560); assay: In vitro bovine plasma monoamine oxidase deamination without semicarbazide; format: cell-free; settings: cattle, read-out: MAO deamination
T1 sequence (P56560 whole entry): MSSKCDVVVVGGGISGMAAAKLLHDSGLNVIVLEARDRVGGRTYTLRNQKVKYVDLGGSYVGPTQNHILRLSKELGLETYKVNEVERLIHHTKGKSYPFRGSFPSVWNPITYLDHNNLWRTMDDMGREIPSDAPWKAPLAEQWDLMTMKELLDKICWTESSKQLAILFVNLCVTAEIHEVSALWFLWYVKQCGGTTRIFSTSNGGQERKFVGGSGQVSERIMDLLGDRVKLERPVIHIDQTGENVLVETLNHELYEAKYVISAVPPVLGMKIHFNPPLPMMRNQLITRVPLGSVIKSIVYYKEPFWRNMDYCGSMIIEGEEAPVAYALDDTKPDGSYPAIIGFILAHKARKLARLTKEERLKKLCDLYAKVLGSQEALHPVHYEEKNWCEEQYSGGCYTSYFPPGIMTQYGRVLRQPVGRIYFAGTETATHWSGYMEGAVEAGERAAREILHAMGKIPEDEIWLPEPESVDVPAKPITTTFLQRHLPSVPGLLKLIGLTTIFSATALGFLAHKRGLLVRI
T1 sequence (P21398 whole entry): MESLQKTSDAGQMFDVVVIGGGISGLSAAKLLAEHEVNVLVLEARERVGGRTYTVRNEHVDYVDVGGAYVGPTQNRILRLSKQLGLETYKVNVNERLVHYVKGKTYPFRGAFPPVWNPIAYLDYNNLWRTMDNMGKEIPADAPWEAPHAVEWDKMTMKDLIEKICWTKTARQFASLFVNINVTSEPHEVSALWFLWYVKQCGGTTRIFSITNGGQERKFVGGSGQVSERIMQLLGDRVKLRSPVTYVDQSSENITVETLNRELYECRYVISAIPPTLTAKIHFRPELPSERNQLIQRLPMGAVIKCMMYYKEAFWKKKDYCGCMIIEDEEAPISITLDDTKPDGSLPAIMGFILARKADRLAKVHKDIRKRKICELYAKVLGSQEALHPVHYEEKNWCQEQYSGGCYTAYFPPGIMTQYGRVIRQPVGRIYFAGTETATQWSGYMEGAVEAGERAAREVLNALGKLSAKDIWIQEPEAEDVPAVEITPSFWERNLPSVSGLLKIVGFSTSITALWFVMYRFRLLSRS
In short: (§1)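 Amines at 50 μM in 0.1 M phosphate buffer, pH 7.4, with 0.01 unit bovine plasma MAO, no semicarbazide, in duplicate, 1 h at 37 °C. Stopped with 0.5 N NaOH, internal standard added, extracted into CH2Cl2. Remaining amine measured by GC (OV-101, 185 °C) as heptafluorobutyryl derivatives, quantitated by peak-height ratio against standards prepared without enzyme.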

[2] = target: T1, monoamine oxidase (bovine plasma amine oxidase); assay: In vitro bovine plasma monoamine oxidase deamination with semicarbazide; format: cell-free; settings: cattle, with semicarbazide (concentration not stated), read-out: MAO deamination
In short: as §1, with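 “MAO and 50 μM” for “MAO, no”, “GC” for “GC (OV-101, 185 °C)”, “enzyme-free standards.” for “standards prepared without enzyme.”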

| Structure (SMILES) | Human potency (Homo sapiens) | metabolised [1] | metabolised [2] |
| --- | --- | --- | --- |
| COc1cc(CCN)cc(SC)c1OC | 6 MU | 60% | – |
| COc1cc(CCN)cc(OC)c1OC [MESCALINE] | 1 MU | 21% | 1% |
| COc1ccc(CCN)cc1OC | <1 MU | 64% | 16% |
| COc1ccc(CCN)c(OC)c1SC | <2 MU | 31% | – |
| COc1ccc(CCN)c(OC)c1OC | <1 MU | 55% | 4% |
| COc1ccc(CCN)c(SC)c1OC | <2 MU | 78% | 10% |
| COc1cc(CCN)cc(OC)c1SC | 12 MU | 56% | – |
| COc1c(CCN)ccc(SC)c1OC | <2 MU | 40% | – |
